Consider 10 molecules from article PMC4049353 (Steroids, 2014).

The subject of experiment [1] is CD40L-induced NF-κB activation. Description: suppression of CD40L-induced NF-κB activation in HEK-Blue CD40L sensor cells. In kind it is cell-based, human. Particulars: for IC50: Homo sapiens, HEK-Blue, 30 h, read-out: CD40L, IC50; for CD40L/TNFα pot.: potency ratio of CD40L assay vs TNFα assay; for rRBACD40L: relative potency from CD40L IC50, DEX = 100. The procedure, abridged: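 Reporter HEK293 cells (human CD40; NF-κB/AP-1-driven SEAP) at about 5 × 10⁴ cells/well in 1% FBS DMEM. Stimulated with CD40L (CD154, 25 ng/mL) plus test compound at 0–1000 nM (10-fold steps) for 30 h at 37°C, 5% CO₂. SEAP read by QUANTI-Blue at 620–655 nm. Five independent experiments in triplicate or quadruplicate. Percent suppression vs stimulation alone fitted to a Hill model (bottom fixed at zero; Emax and nH shared).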

The subject of experiment [2] is TNFα-induced NF-κB activation. The experiment can be described thus: suppression of TNFα-induced NF-κB activation in HEK-Blue CD40L sensor cells. The note with it: for IC50: Homo sapiens, HEK-Blue, 20 h, read-out: TNFα, IC50; for rRBATNFα: relative potency from TNFα IC50, DEX = 100. It is filed as cell-based, human. The procedure, abridged: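 Cells used: HEK293 stably expressing human CD40 and an NF-κB/AP-1-inducible SEAP, seeded at about 5 × 10⁴ cells/well in 1% FBS DMEM. TNFα (3 ng/mL) added with test compound at 0, 0.01, 0.1, 1.0, 10, 100 or 1000 nM; incubated 20 h at 37°C, 5% CO₂. SEAP quantified with QUANTI-Blue at 620–655 nm. Five independent experiments, triplicates or quadruplicates. Percent suppression fitted to a Hill equation (bottom zero; shared Emax and nH).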

In experiment [3] the target is glucocorticoid receptor (GR). The note with it: cited from earlier work; for Kd: read-out: Kd,lit, consensus average of published GR binding values; for rRBAlit: relative receptor binding affinity, DEX = 100.
Experiment [4] concerns the target CD40 (Homo sapiens) (UniProt P25942). The note with it: cited from earlier work.
UniProt P25942, sequence (P25942 21-277): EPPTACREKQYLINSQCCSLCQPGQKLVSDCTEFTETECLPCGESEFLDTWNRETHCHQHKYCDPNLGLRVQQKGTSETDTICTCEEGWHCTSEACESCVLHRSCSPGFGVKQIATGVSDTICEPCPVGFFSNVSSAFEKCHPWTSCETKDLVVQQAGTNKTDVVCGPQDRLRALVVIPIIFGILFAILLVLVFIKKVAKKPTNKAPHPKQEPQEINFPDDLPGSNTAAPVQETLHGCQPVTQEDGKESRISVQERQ
For experiment [5], the target named is CD40. Particulars: read-out: Kd CD40L – CD40; cell-free binding; cited from earlier work.
In experiment [6] the test system is NF-κB activation in HEK-Blue CD40L sensor cells. Description: ligand-induced NF-κB activation of HEK-Blue CD40L sensor cells. It is filed as cell-based, human. The note with it: one-site specific binding model. The gist of the method: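 HEK293 cells stably carrying human CD40 and a SEAP reporter under the IFN-β minimal promoter with five NF-κB and five AP-1 sites. Grown in DMEM (4.5 g/L glucose, 10% FBS, 2 mM L-glutamine), then resuspended in 1% FBS medium. Stimulated with FLAG-tagged TNFα or CD40L (CD154) over a concentration series. SEAP measured with QUANTI-Blue at 620–655 nm; data fitted with a one-site specific binding model.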

Experiment [7] has as its target TNF-R1. Particulars: read-out: Kd TNFα – TNF-R1; cell-free binding; cited from earlier work.

Several values for one entry are separate records, joined by “and”; a condition that tells them apart may be missing. Identical values can stand only once.

CD40L, sequence (P29965 113-261): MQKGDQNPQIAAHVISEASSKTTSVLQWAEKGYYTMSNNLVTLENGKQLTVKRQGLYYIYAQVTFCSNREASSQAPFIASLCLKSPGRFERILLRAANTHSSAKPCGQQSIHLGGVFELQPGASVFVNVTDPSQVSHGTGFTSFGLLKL

The term IC50 denotes the concentration that inhibits the measured activity by half. For the molecule `CCC(=O)OCC(=O)[C@@]1(OC(=O)CC)[C@@H](C)C[C@H]2[C@@H]3CCC4=CC(=O)C=C[C@]4(C)[C@@]3(Cl)[C@@H](O)C[C@@]21C` [BDP, beclomethasone dipropionate], in experiment [1], the 50% inhibitory concentration (IC50) amounted to 0.22 nM, the CD40L/TNFα pot. is listed as 0.46 and the rRBACD40L came out at 872.2. In experiment [2], the IC50 is 0.1 nM and the rRBATNFα is given as 2952.7.

What is called Kd is the equilibrium constant for the complex coming apart. On to `CCC(=O)O[C@]1(C(=O)CCl)[C@@H](C)C[C@H]2[C@@H]3CCC4=CC(=O)C=C[C@]4(C)[C@@]3(F)[C@@H](O)C[C@@]21C` [CP, clobetasol propionate], for which, in experiment [1], the IC50 turned out to be 0.01 nM, the CD40L/TNFα pot. was 1.62 and the rRBACD40L is on record as 13653.4. In experiment [3], the dissociation constant Kd is 0.1 nM and the rRBAlit is 6300.0. In addition, in experiment [2], the IC50 was 0.02 nM and the rRBATNFα was determined as 13074.5.

As to `C[C@@H]1C[C@H]2[C@@H]3CCC4=CC(=O)C=C[C@]4(C)[C@@]3(F)[C@@H](O)C[C@]2(C)[C@@]1(O)C(=O)CO` [DEX, dexamethasone], in experiment [1], the IC50 was determined as 1.89 nM, the CD40L/TNFα pot. is 1.55 and the rRBACD40L stood at 100.0. Also, the rRBAlit in experiment [3] is recorded as 100.0. In experiment [2], the IC50 is 2.93 nM and the rRBATNFα was 100.0.

On to `C[C@]12CCC(=O)C=C1CC[C@@H]1[C@@H]2[C@@H](O)C[C@@]2(C)[C@H]1CC[C@]2(O)C(=O)CO` [HC, hydrocortisone], for which, in experiment [1], the IC50 was 0.54 nM, the CD40L/TNFα pot. stood at 28.75 and the rRBACD40L came out at 350.3. In experiment [3], the rRBAlit is reported as 10. Besides, in experiment [2], the IC50 came to 15.5 nM and the rRBATNFα is reported as 18.9.

In the case of `CCOC(=O)O[C@]1(C(=O)OCCl)CC[C@H]2[C@@H]3CCC4=CC(=O)C=C[C@]4(C)[C@H]3[C@@H](O)C[C@@]21C` [LE, loteprednol etabonate], in experiment [1], the IC50 was 0.06 nM, the CD40L/TNFα pot. was found to be 13.96 and the rRBACD40L is on record as 3357.0. Also, in experiment [3], the Kd is 4.39 nM and the rRBAlit is reported as 150.0. Further, in experiment [2], the IC50 is 0.79 nM and the rRBATNFα is recorded as 372.6.

In the case of `C[C@]12C=CC(=O)C=C1CC[C@@H]1[C@@H]2[C@@H](O)C[C@@]2(C)[C@H]1CC[C@]2(O)C(=O)CO` [PRED, prednisolone], in experiment [1], the IC50 was 0.3 nM, the CD40L/TNFα pot. is 47.49 and the rRBACD40L was 632.9. Further, in experiment [3], the “GR rRBA” value is recorded as “≈ 20 % of dexamethasone” and the rRBAlit is 19.0. In experiment [2], the half-inhibitory concentration (IC50) amounted to 14.2 nM and the rRBATNFα is 20.6.

With `CC1(C)O[C@@H]2C[C@H]3[C@@H]4CCC5=CC(=O)C=C[C@]5(C)[C@@]4(F)[C@@H](O)C[C@]3(C)[C@]2(C(=O)CO)O1` [TA, triamcinolone acetonide], in experiment [1], the 50% inhibitory concentration (IC50) turned out to be 0.43 nM, the CD40L/TNFα pot. is recorded as 1.77 and the rRBACD40L is recorded as 442.1. Besides, in experiment [3], the dissociation constant (Kd) is 2.44 nM and the rRBAlit is recorded as 270.0. Besides, in experiment [2], the IC50 came out at 0.76 nM and the rRBATNFα is recorded as 387.4.

In the case of CD40L (from UniProt P29965), the equilibrium dissociation constant (Kd) in experiment [4] was 1 nM.

For the molecule “CD40L: FLAG-tagged ligand used for stimulation in the cell assays (Axxora)”, in experiment [5], the Kd was around 1 nM. Further, the “median effective concentration (EC50) for NF-κB activation” value in experiment [6] is 0.041 µg/mL and ~0.04 µg/mL.

Consider TNFα, for which the Kd in experiment [7] is around 0.5 nM. Besides, the “median effective concentration (EC50) for NF-κB activation” value in experiment [6] was 0.0027 µg/mL and ~0.003 µg/mL.
